This note sets out measurements from ChEMBL document CHEMBL1125925, “DNA-directed alkylating agents. 4. 4-anilinoquinoline-based minor groove directed aniline mustards” (J Med Chem, 1991).

Data set [1] has as its system CHO-AA8. The data set is described as follows: Inhibition of cell growth in culture against Chinese hamster ovary derived cell line, AA8. In kind it is functional, cell-based, Cricetulus griseus. The procedure, abridged:
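AA8 Chinese hamster ovary cells were kept in log phase in Alpha MEM with 10% fetal calf serum and exposed to drug for 18 h. Drug was removed by three washes with fresh medium, then cells were grown a further 72 h. Cell density was read by methylene blue staining. IC50 is the nominal concentration reducing cell density to 50% of controls, with eight controls per plate. Values are means of three determinations.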

For data set [2], the system named is P388. The data set is described as follows: Inhibition of cell growth in culture against wild type P388 murine leukemia. In kind it is functional, cell-based, Mus musculus. In a few lines: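 Wild-type P388 murine leukemia cells were kept in log phase in RPMI 1640 with 10% fetal calf serum. Drug was present throughout the 72 h growth period. Final cell density was read by a modified MTT method. IC50 is the nominal concentration reducing cell density to 50% of controls, with eight controls per plate. Values are means of three determinations.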

Data set [3] deals with P388. Briefly: Evaluation in vivo against […] cell line for percentage increase in lifespan of drug-treated tumor-bearing animals at 30 mg/kg dose.(ILS); NA=Compound inactive at nontoxic doses. The data set is classed as functional, organism-based. Further details: dose 30 mg/kg. The note with it: Mus musculus. The procedure, abridged:
(§1)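 Animals received 10^6 P388 cells intraperitoneally. On day 1, 24 h after inoculation, a single intraperitoneal drug dose was given in 0.1 mL of 30% v/v dimethylacetamide/water. ILS is the percentage increase in lifespan of treated tumor-bearing animals at the optimal dose, defined as the dose giving maximal life extension. ILS above 20% is counted as significant.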

Data set [4] in a line: Hypersensitivity factor value is IC50 of (AA8) to that of UV4 where UV4 is a mutant AA8 line lacking the ability to perform incision repair. In kind it is functional. The procedure, abridged:
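HF is IC50(AA8)/IC50(UV4), where UV4 is an AA8 mutant lacking incision repair. Both lines were grown in Alpha MEM with 10% fetal calf serum and given an 18 h drug exposure, then washed and grown 72 h more. Cell density was read by methylene blue staining, and IC50 was set at 50% of control density.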

Data set [5] is filed under the species Bos taurus. Briefly: Spectrophotometry for binding to calf thymus DNA in 0.01 M HEPES buffer (pH 7.0) at 25 degree C. In kind it is ADME. The note with it: cattle.
Data set [6] concerns P388. Briefly: Evaluation in vivo against […] cell line for percentage increase in lifespan of drug-treated tumor-bearing animals when treated at 30 mg/kg dose.(ILS). In kind it is functional, Mus musculus. The procedure, abridged:
as §1

Data set [7] deals with P388. Briefly: Evaluation in vivo against […] cell line for percentage increase in lifespan of drug-treated tumor-bearing animals at 100 mg/kg dose.(ILS); NA=Compound inactive at nontoxic doses. The note with it: Mus musculus. Further details: dose 100 mg/kg. The data set is classed as functional, organism-based. The procedure, abridged: as §1
Data set [8] relates to P388. Briefly: Evaluation in vivo against […] cell line for percentage increase in lifespan of drug-treated tumor-bearing animals when treated at 45 mg/kg dose.(ILS). In kind it is functional, Mus musculus. The procedure, abridged: as §1
Data set [9] relates to P388. The data set is described as follows: Evaluation in vivo against […] cell line for percentage increase in lifespan of drug-treated tumor-bearing animals when treated at 225 mg/kg dose.(ILS). The data set is classed as functional, Mus musculus. The procedure, abridged: as §1

Structures are written as SMILES. pIC50: −log10 of the molar value. Calls of active or inactive are those of the source.

As for `CCN(CCCl)c1ccc(Oc2ccc(Nc3ccnc4ccccc34)cc2)cc1`, the pIC50 in [1] (Cricetulus griseus, CHO-AA8) was 5.15; in data set [2] (Mus musculus, P388), 6.30. Also, the Increase entry in data set [3] was “inactive”. Also, the Ratio in data set [4] came to 11.3.
`C[n+]1ccc(Nc2ccc(Oc3ccc(N(CCCl)CCCl)cc3)cc2)c2ccccc21` showed a pIC50 in data set [1] (Cricetulus griseus, CHO-AA8) of 6.19. Further, in data set [5], the “Log K” value is given as 6.45 M-1. Further, the Increase in data set [6] amounted to 20%. In addition, in [4], the Ratio amounted to 23.
For the molecule `C[n+]1ccc(Nc2ccc(C(=O)c3ccc(N(CCCl)CCCl)cc3)cc2)c2ccccc21`, the pIC50 in [1] (Cricetulus griseus, CHO-AA8) is 5.55; in [2] (p388), 5.92. The “Log K” value in data set [5] is reported as 6.61 M-1. The Increase result in data set [7] is “inactive”. Further, in data set [4], the Ratio was 6.4.
For the molecule `C[n+]1ccc(Nc2ccc(Cc3ccc(N(CCCl)CCCl)cc3)cc2)c2ccccc21`, the pIC50 was 6.22 in data set [1] (cho-aa8) and 7.14 in [2] (p388). In addition, the “Log K” value in [5] was 6.58 M-1. For the same molecule, in data set [8], the Increase was determined as 46%. The Ratio in data set [4] came to 20.
In the case of `C[n+]1ccc(Nc2ccc(C(=O)Nc3ccc(N(CCCl)CCCl)cc3)cc2)c2ccccc21`, the pIC50 in data set [1] (Cricetulus griseus, CHO-AA8) is 6.47; in data set [2] (p388), 6.31. The “Log K” value in data set [5] is on record as 6.48 M-1. This molecule had an Increase in [6] of 28%. Besides, in [4], the Ratio is 17.
As to `O=C(O)CCCc1ccc(N(CCCl)CCCl)cc1` [CHLORAMBUCIL], the Increase in data set [9] was determined as 37%. For the same molecule, the Ratio in data set [4] came to 58.

In general, pIC50 refers to −log10 of the IC50, conventionally taken in molar units. High values mean a low IC50, low ones a high IC50.
